The values that follow come from ChEMBL document CHEMBL4706647, “Development and optimization of halogenated vinyl sulfones as Nrf2 activators for the treatment of Parkinson's disease” (Eur J Med Chem, 2021).

Data set [1] concerns the target T1, Nuclear factor erythroid 2-related factor 2 (Mus musculus) (UniProt Q60795).
T1 sequence (whole entry): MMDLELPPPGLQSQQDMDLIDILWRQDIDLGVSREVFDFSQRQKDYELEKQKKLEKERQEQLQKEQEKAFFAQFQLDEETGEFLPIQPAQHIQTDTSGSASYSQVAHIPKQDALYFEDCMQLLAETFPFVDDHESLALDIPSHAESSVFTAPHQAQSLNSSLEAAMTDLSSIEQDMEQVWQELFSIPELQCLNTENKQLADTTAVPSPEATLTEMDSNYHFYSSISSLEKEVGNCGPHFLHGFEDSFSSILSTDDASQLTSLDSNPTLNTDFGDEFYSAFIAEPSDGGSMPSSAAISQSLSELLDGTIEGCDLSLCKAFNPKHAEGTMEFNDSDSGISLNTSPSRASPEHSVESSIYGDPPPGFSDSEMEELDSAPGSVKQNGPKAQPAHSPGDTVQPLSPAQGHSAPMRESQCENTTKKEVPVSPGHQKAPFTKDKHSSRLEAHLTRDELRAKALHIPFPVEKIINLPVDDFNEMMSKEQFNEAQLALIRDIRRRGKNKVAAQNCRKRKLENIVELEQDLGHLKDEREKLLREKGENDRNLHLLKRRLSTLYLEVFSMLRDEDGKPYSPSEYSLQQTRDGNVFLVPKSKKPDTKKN
Description: Activation of Nrf2 in mouse BV-2 cells assessed as increase in nuclear Nrf2 levels after 6 hrs by Western blot analysis. Type of data set: cell-based. Conditions: filed as activator, dose 0.02-10 µM. Background: In western blotting, separated proteins are transferred to a membrane and probed.

Data set [2] relates to Mus musculus. Briefly: Neuroprotective activity in MPTP-induced C57BL/6 mouse model of Parkinson's disease assessed as reduction in time to climb down at 30 mg/kg, po pretreated for 1 day followed by MPTP challenge and subsequent compound dosing for 2 days measured 6 days post MPTP challenge by vertical grid test. Type of data set: functional, organism-based. Conditions: time 7.0 day. Summed up: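 Male C57BL/6 mice, 10 weeks old, 23–26 g, n = 10 per group. Dosed 30 mg/kg p.o. for 3 consecutive days in 10% N-methyl-2-pyrrolidone/20% Tween-80 in water. On day 2, MPTP-HCl 20 mg/kg i.p. given four times at 2 h intervals. Coat-hanger (scored 1–5, test done twice) and vertical grid tests run 6 days after MPTP. Brains taken next day for anti-TH immunohistochemistry (1:1000, DAB).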

The target of data set [3] is T2, Nuclear factor erythroid 2-related factor 2 (Homo sapiens, UniProt Q16236).
T2 sequence (Q16236 whole entry): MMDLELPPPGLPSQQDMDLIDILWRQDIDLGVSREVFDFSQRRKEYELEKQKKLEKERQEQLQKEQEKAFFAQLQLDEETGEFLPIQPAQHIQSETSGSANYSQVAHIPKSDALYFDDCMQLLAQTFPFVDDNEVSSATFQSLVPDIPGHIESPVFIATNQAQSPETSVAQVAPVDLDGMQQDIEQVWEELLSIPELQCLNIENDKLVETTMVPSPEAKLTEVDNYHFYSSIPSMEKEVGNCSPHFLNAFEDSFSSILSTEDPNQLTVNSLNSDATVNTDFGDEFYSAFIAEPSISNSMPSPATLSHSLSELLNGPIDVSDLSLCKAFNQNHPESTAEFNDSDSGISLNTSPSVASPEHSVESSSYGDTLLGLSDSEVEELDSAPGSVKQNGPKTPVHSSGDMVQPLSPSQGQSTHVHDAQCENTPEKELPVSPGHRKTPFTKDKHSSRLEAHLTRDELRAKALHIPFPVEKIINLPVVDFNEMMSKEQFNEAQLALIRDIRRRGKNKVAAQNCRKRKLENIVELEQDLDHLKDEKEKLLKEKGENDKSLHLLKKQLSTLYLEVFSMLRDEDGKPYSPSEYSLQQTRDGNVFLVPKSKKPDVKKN
Description: Activation of Nrf2 (unknown origin) expressed in human U2OS cells co-expressing Keap1 assessed as increase in Nrf2 nuclear translocation incubated for 6 hrs under dark condition by pathhunter assay. Type of data set: cell-based.

Data set [4] in a line: Cytotoxicity against mouse BV-2 cells assessed cell viability at 3 uM measured after 6 hrs by Ez-cytox reagent based assay relative to control. The note with it: read-out: Activity. Summed up:
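BV-2 cells (1.0 × 10⁴/well) grown 24 h at 37 °C, 5% CO2, then treated 6 h at […]. Viability expressed as percent of control.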

In data set [5] the target is T1, Nuclear factor erythroid 2-related factor 2 (Mus musculus). Description: Activation of Nrf2 in mouse BV-2 cells assessed as increase in nuclear Nrf2 levels at 10 uM after 6 hrs by Western blot analysis relative to control. The note with it: filed as activator. Type of data set: cell-based.

pEC50: −log10 of the molar value. Active and inactive are the calls of the source. The rule behind the calls is not given here.

One may read the pEC50 as the EC50 on a negative log10 scale, so that one unit is a factor of ten. Regarding `O=S(=O)(/C=C/c1ncccc1Cl)c1ccccc1Cl`, the Activity result in data set [1] was “Dose-dependent effect”. For the same compound, the outcome in data set [2] was Active. Moreover, in data set [3], the pEC50 was 7.59. Besides, the viability at 6 h, 3 µM in data set [4] came out at 92.4%. Moreover, the fold change (FC) in data set [5] stood at 22.6.
